The values that follow come from ChEMBL document CHEMBL2406946 (Bioorg Med Chem, 2013).

The target of data set [1] is Aldo-keto reductase family 1 member B1 (Bos taurus, UniProt P16116). The experiment in a line: Inhibition of bovine lens aldose reductase using DL-glyceraldehyde as substrate assessed as NADPH oxidation measured for 10 mins by spectrophotometric analysis. Summed up:
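Aldose reductase isolated from bovine lens (enzyme at 750 µg/mL protein) in 50 mM PBS pH 6.2 with β-mercaptoethanol, Li2SO4 and NADPH, compounds across a 0.1–10 range. Reaction started with DL-glyceraldehyde. Fall in NADPH absorbance at 340 nm followed for 10 min.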

Data set [2] is described as follows: Induction of nitric oxide release at 10^-4 M after 1 hr by Griess assay in presence of L-cysteine relative to control. It counts as physicochemical. Conditions: 100 µM. The method, boiled down:
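Thiol-triggered NO release: compounds at final 10^-4 M incubated 1 h at 37 °C with L-cysteine. 1 mL of mixture treated with Griess reagent (sulfanilamide, N-naphthylethylenediamine dihydrochloride, phosphoric acid), held 10 min at room temperature, absorbance read at 540 nm. Percent NO released relative to a theoretical maximum of 1 mol NO/mol compound. Sodium nitroprusside served as positive control.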

The target in data set [3] is Aldo-keto reductase family 1 member B1 (Bos taurus) (UniProt P16116). Nature of the data set: Ratio of quercetin IC50 to compound iC50 for bovine lens aldose reductase.
The target is the same in data set [4]. Nature of the data set: Ratio of 4-(5-hydroxy-4-oxo-2-phenyl-4H-chromen-7-yloxy)butyl nitrate IC50 to compound IC50 for bovine lens aldose reductase.

pIC50: −log10 of the molar value.

For `O=C(COc1cc(O)c2c(=O)cc(-c3ccc4c(c3)OCCO4)oc2c1)OCCCCO[N+](=O)[O-]`, the pIC50 in data set [1] was 6.31. Besides, the Activity in data set [2] amounted to 1.351%.

`CCOC(=O)COc1cc(O)c2c(=O)cc(-c3ccc4c(c3)OCCO4)oc2c1`: the pIC50 in data set [1] is 6.30.

With `CCCCOc1cc(O)c2c(=O)cc(-c3ccc(O)c(O)c3)oc2c1`, in data set [1], the pIC50 was 6.11.

On to `O=c1cc(-c2ccc3c(c2)OCCO3)oc2cc(OCCCCCCO[N+](=O)[O-])cc(O)c12`, for which the pIC50 in data set [1] was 6.35. Besides, the Activity in data set [2] was 1.328%.

Regarding `CCCCOC(=O)COc1cc(O)c2c(=O)cc(-c3ccc4c(c3)OCCO4)oc2c1`, the negative logarithm of the IC50 (pIC50) in data set [1] was 6.28.

For `O=c1cc(-c2ccc(O)c(O)c2)oc2cc(OCCCCCCO[N+](=O)[O-])cc(O)c12`, the pIC50 in data set [1] was 6.31. Also, the Activity in data set [2] amounted to 4.637%.

Turning to `CCCCCCOc1cc(O)c2c(=O)cc(-c3ccc(O)c(O)c3)oc2c1`, the pIC50 in data set [1] was 5.74.

On to `CCOc1cc(O)c2c(=O)cc(-c3ccc4c(c3)OCCO4)oc2c1`, for which the pIC50 in data set [1] is 5.93.

`CCCCCCOc1cc(O)c2c(=O)cc(-c3ccc4c(c3)OCCO4)oc2c1`: in data set [1], the pIC50 is 5.77.

Regarding `CCCCOc1cc(O)c2c(=O)cc(-c3ccc4c(c3)OCCO4)oc2c1`, the pIC50 in data set [1] is 5.90.

For `O=c1cc(-c2ccc(O)c(O)c2)oc2cc(OCCCCO[N+](=O)[O-])cc(O)c12`, the pIC50 in data set [1] is 6.33. The Activity in data set [2] is 2.345%.

`O=c1cc(-c2ccc3c(c2)OCCO3)oc2cc(OCCO[N+](=O)[O-])cc(O)c12`: the Ratio IC50 in data set [3] amounted to 28.5. The pIC50 in data set [1] was 7.00. Moreover, in data set [2], the Activity amounted to 2.111%.

As to `O=C(COc1cc(O)c2c(=O)cc(-c3ccc4c(c3)OCCO4)oc2c1)OCCCCCCO[N+](=O)[O-]`, the pIC50 in data set [1] was 5.89. Besides, in data set [2], the Activity is reported as 1.14%.

Consider `CCOc1cc(O)c2c(=O)cc(-c3ccc(O)c(O)c3)oc2c1`, for which the pIC50 in data set [1] was 6.22.

Take `O=c1cc(-c2ccc3c(c2)OCCO3)oc2cc(OCCCCO[N+](=O)[O-])cc(O)c12`: the Ratio IC50 in data set [4] was determined as 2.3. Moreover, in data set [1], the pIC50 was 6.90. Moreover, the Activity in data set [2] is 2.813%.

For the compound `O=C(COc1cc(O)c2c(=O)cc(-c3ccc4c(c3)OCCO4)oc2c1)OCCO[N+](=O)[O-]`, the pIC50 in data set [1] was 6.35. In addition, the Activity in data set [2] is recorded as 1.018%.

Consider `O=c1cc(-c2ccc(O)c(O)c2)oc2cc(OCCO[N+](=O)[O-])cc(O)c12`, for which the pIC50 in data set [1] is 6.77. Further, in data set [2], the Activity turned out to be 1.07%.

In the case of `CCCCCCOC(=O)COc1cc(O)c2c(=O)cc(-c3ccc4c(c3)OCCO4)oc2c1`, in data set [1], the pIC50 was 5.55.

Take `O=c1cc(-c2ccc(O)c(O)c2)oc2cc(O)cc(O)c12` [LUTEOLIN]: the pIC50 in data set [1] was 6.12.

As a reminder, the pIC50 is the negative decadic logarithm of the IC50, by convention in mol/L.
